Screening results deposited in PubChem BioAssay by Broad Institute.
FGF22 binding: FGF22 (human) thermal shift binding. recombinant FGF22 thermal shift, SYPRO orange fluorescence; percent of sucrose octasulfate shift, DMSO zero. Q9HCT0. 340,000 compounds, 1.5% hits. activity (Tm shift, normalised), % at 9.99 µM. AID 651658;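 active means mean Tm shift, scaled 0 neutral to 100 positive control, at about 1.3% or above, every replicate too, limit read from the data; inconclusive means no clear call, values can overlap the other calls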
Target sequence (Q9HCT0 whole entry, looked up): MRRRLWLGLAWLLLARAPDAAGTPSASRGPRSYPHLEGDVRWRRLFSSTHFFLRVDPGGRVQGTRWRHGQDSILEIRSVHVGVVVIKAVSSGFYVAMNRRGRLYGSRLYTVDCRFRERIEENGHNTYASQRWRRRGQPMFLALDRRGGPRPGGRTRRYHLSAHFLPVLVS
S100A4 MyoIIA: S100A4-myosin IIA interaction inhibition. 360,000 compounds, 0.14% hits. P26447. S100A4/TAMRA-MyoIIA peptide fluorescence polarization. inhibition, % at 10.7 µM;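 active means mean inhibition of at least 70% across replicates, with every replicate also reaching that level; inconclusive means mean inhibition reaches 70% but some replicates fall short; inactive means mean inhibition below 70%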
Target sequence (P26447 whole entry, looked up): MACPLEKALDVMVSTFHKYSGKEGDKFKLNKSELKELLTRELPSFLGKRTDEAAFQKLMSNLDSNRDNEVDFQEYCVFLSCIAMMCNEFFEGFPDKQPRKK
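Test system: S100A4 monomer protein; Medium: HEPES pH 7.2 with CaCl2, KCl, NaCl, DTT, Triton; Probe or stimulus: TAMRA-labelled myosin IIA heavy-chain peptide probe, 5 nM; Doses: one dose per compound; Times: polarization read 5 min after assay mix addition, stable 5–60 min; Benchmarks: neutral control DMSO, positive control TFP.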
miR-122 sensor: miR-122 inhibition in Huh7 cells; Huh7 miR-122 Renilla luciferase sensor, 48 h; neutral wells = 0, positive control = 100; activation (reporter increase), % at 12.5 µM; 340,000 compounds, 0.3% hits;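 active means mean replicate activation score at least 90 and every replicate individually at or above 90; inconclusive means only one of the two criteria met; inactive means neither criterion met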;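 further: higher luciferase means less miR-122 activity so hits act as miR-122 inhibitors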
SIRT5 block: blocks human SIRT5 desuccinylation of peptide; inhibition, % at 15 µM; Purified SirT5, succinyl-peptide AMC, trypsin-coupled fluorescence; 330,000 compounds, 1.1% hits; in the data active means inhibition above about 15%; inconclusive means no clear call, values can overlap the other calls
Target sequence (Q9NXA8 whole entry, looked up): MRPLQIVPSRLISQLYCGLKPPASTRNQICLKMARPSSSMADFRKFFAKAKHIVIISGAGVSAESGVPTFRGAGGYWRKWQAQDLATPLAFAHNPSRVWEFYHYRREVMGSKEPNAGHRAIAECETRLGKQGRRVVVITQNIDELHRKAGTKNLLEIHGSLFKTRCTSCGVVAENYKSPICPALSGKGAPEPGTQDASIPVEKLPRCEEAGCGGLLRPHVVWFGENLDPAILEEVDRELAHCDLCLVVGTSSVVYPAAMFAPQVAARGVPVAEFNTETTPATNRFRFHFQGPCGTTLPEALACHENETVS
E-selectin induc: E-selectin induction on HUVECs. activation, % at 7.58 µM. 260,000 compounds, 0.37% hits. AID 686992. P16581. HUVEC E-selectin immunofluorescence imaging; normalized: neutral wells 0, TNF-alpha wells 100;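 active means mean E-selectin-positive cell signal at least 10% of the positive control, reached in at least 60% of replicates, without over 20% cell loss; inconclusive means no rule given, readout overlaps actives, possibly toxicity-flagged; inactive means the rest, including those meeting only one limit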
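System: HUVEC / Compound: single concentration / Signal: immunofluorescence imaging / Read-out: percent E-selectin-positive cells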
Each line names hits and unclear results; the compound was inactive in the other large screens; [ ] = dose if it differs, or a comment. A selection: hits, their analogues and other compounds. The true share with any hit is near 2.5%.

O=C(C[C@H]1C[C@H]2c3cc(NC(=O)c4cccnc4)ccc3O[C@H]2[C@H](CO)O1)NCCN1CCCCC1	none
C[C@H]1CN([C@@H](C)CO)C(=O)c2ccccc2-c2ccccc2CO[C@H]1CN(C)Cc1ccc(F)cc1	SIRT5 block 22.9 (no result: miR-122 sensor)
C[C@H](CO)N1C[C@H](C)[C@H](CN(C)Cc2ccc(C(F)(F)F)cc2)OCCCC[C@H](C)Oc2ccc(NC(=O)c3ccccc3)cc2C1=O	none
CC(C)NC(=O)Nc1ccc2c(c1)CC(=O)N([C@H](C)CO)C[C@H](C)[C@@H](CN(C)C(=O)Nc1ccc3c(c1)OCO3)O2	none
CO[C@@H]1CN(C)C(=O)c2ccc(NS(=O)(=O)c3ccc(C)cc3)cc2OC[C@@H](C)N(C(=O)NC(C)C)C[C@@H]1C	none (no result: FGF22 binding, S100A4 MyoIIA, SIRT5 block)
O=C(C1CC1)N1CC(=O)N2[C@H](CO)[C@H](c3ccc(C#Cc4cccc(F)c4)cc3)[C@@H]2C1	none (no result: FGF22 binding, miR-122 sensor)
Cc1ccc(S(=O)(=O)N[C@@H]2CC[C@@H](CCNC(=O)CN3CCOCC3)O[C@H]2CO)cc1	none (no result: miR-122 sensor)
O=C(NCCC1=CCCCC1)Nc1ccc2nsnc2c1	FGF22 binding 43 (no result: miR-122 sensor, E-selectin induc)
C[C@H](CO)N1C[C@H](C)[C@@H](CN(C)C(=O)CCCN(C)C)OCCCC[C@H](C)Oc2ccc(NS(=O)(=O)c3cccs3)cc2C1=O	none
C[C@H](CO)N1C[C@H](C)[C@H](CN(C)Cc2ccccc2)OCCCC[C@H](C)Oc2ccc(NS(=O)(=O)c3ccc(Cl)cc3)cc2C1=O	none (no result: FGF22 binding, E-selectin induc)
O=C(C[C@@H]1CC[C@@H](NC(=O)C2CC2)[C@@H](CO)O1)NCC1CC1	none (no result: miR-122 sensor)
O=C(NNC(=S)NC1CCCCC1)c1ccc2c(c1)OCO2	miR-122 sensor 106
C[C@@H]1CCCCO[C@@H](CN(C)CC2CCCCC2)[C@H](C)CN([C@H](C)CO)C(=O)c2cc(NC(=O)CCC(F)(F)F)ccc2O1	none (no result: S100A4 MyoIIA, SIRT5 block)
O=C(c1cc(=O)c2ccccc2o1)N1CCN(c2ccccc2F)CC1	none (no result: miR-122 sensor)
O=C(C[C@H]1C[C@H]2c3cc(NC(=O)C4CCC4)ccc3O[C@H]2[C@H](CO)O1)NCc1ccc2c(c1)OCO2	none
O=C(CCN1C(=O)c2cccc3cccc(c23)C1=O)Nc1ccccc1	FGF22 binding 43
CCOC(=O)c1c2ccc(OCC(=O)N/N=C/c3ccc(C)cc3)cc2n2ccccc12	none (no result: FGF22 binding, S100A4 MyoIIA, SIRT5 block, E-selectin induc)
CC(=O)N(CC(C)C)C[C@@H]1[C@H](c2ccc(C3=CCCC3)cc2)[C@H](CO)N1C(C)=O	none (no result: FGF22 binding, miR-122 sensor)
CCCNC(=O)Nc1ccc2c(c1)C(=O)N(C)C[C@H](OC)[C@@H](C)CN(CC1CCCC1)[C@H](C)CO2	none (no result: FGF22 binding, S100A4 MyoIIA, SIRT5 block)
O=C(O)CN1C(=O)/C(=C\c2ccccc2OCc2ccc(Cl)cc2Cl)SC1=S	none
C[C@H](CO)N1C[C@H](C)[C@H](CN(C)C(=O)CCC(F)(F)F)OCCCC[C@H](C)Oc2ccc(NS(=O)(=O)c3ccc(Cl)cc3)cc2C1=O	SIRT5 block 17
O=C(NN=C1CCCCCC1)c1ccc2c(c1)OCO2	FGF22 binding 43
Cc1ccc(S(=O)(=O)N2[C@@H](c3ccc(F)cc3)C(C(=O)O)=CC[C@H]2c2ccc(Cl)cc2)cc1	FGF22 binding 1.6 (no result: miR-122 sensor)
CCOc1cc(N2CCOCC2)c(OCC)cc1NC(=S)NCCCOC	FGF22 binding 43 (no result: miR-122 sensor)
COc1cc(/C=C2\SC(=S)N(CC(=O)NC(C)(C)C)C2=O)cc(OC)c1OC	FGF22 binding 43
CC(C)NC(=O)N(C)C[C@H]1Oc2c(NC(=O)CCCCCC(=O)Nc3ccccc3N)cccc2C(=O)N([C@@H](C)CO)C[C@H]1C	E-selectin induc 40 (no result: miR-122 sensor)
C[C@@H]1CN([C@H](C)CO)C(=O)c2cc(-c3cccnc3)cnc2O[C@@H]1CN(C)C(=O)C1CCC1	none
CCOc1ccc(NC(=O)CSc2nnc(Cn3cnc([N+](=O)[O-])n3)n2CC)cc1	FGF22 binding 43 (no result: miR-122 sensor, E-selectin induc)
C[C@H]1CN([C@@H](C)CO)C(=O)c2cc(NC(=O)C3CC3)ccc2O[C@H]1CN(C)S(=O)(=O)c1cn(C)cn1	SIRT5 block 29.1
Cc1ccc(SCC(=O)Nc2cc([N+](=O)[O-])ccc2O)cc1	FGF22 binding 43 (no result: E-selectin induc)
Cc1ccc[n+](-c2nc3ccccc3nc2[N-]S(=O)(=O)c2ccccc2)c1	none
COc1ccc(S(=O)(=O)N(C)C[C@H]2OCCCC[C@@H](C)Oc3ccc(NC(=O)Nc4ccc(F)cc4)cc3C(=O)N([C@@H](C)CO)C[C@@H]2C)cc1	SIRT5 block 16
Nc1c(C(=O)O)cnc2c(-c3ccc(Cl)cc3)cnn12	none (no result: E-selectin induc)
O=C(Nc1ccccc1)N1C[C@H]2[C@@H](c3ccccc31)[C@@H](CO)N2C(=O)c1ccccn1	miR-122 sensor 132[16.7 µM]
O=C(C[C@@H]1C[C@@H]2c3cc(NC(=O)CC4CC4)ccc3O[C@@H]2[C@H](CO)O1)NCc1ccccc1F	none
COc1ccccc1NCCC(=O)O	none (no result: miR-122 sensor)
COc1ccccc1S(=O)(=O)N(C)C[C@H]1Oc2cc(C#CCC(C)C)ccc2S(=O)(=O)N([C@H](C)CO)C[C@@H]1C	SIRT5 block 29.7 (no result: E-selectin induc)
COc1ccc(S(=O)(=O)N(C)C[C@H]2Oc3ccc(NC(=O)Cn4cnnn4)cc3CC(=O)N([C@@H](C)CO)C[C@@H]2C)cc1	none
COc1ccc(CN=Cc2c(C(F)(F)F)[nH][nH]c2=O)cc1	none (no result: FGF22 binding, S100A4 MyoIIA, SIRT5 block, E-selectin induc)
CCn1c(C)cc(/C=C2\NC(=O)N(CC(=O)Nc3ccc(F)cc3)C2=O)c1C	none (no result: miR-122 sensor)
CCOc1cc(CNc2ncn[nH]2)ccc1OCC(=O)NC(C)(C)C	FGF22 binding 43 (no result: miR-122 sensor, E-selectin induc)
N#CCCN1CCN(C2=NC(=O)/C(=C\c3cccs3)S2)CC1	FGF22 binding 44 (no result: miR-122 sensor, E-selectin induc)
C[C@H](CO)N1C[C@H](C)[C@H](CN(C)Cc2ccc(-c3ccccc3)cc2)Oc2c(NC(=O)c3ccc(-c4nccs4)cc3)cccc2C1=O	none
COC(=O)c1ccc(N=Cc2c(C(F)(F)F)[nH][nH]c2=O)cc1	FGF22 binding 43 (no result: miR-122 sensor, E-selectin induc)
O=C(COc1cccc2ccccc12)N1CCN(c2ccccn2)CC1	SIRT5 block 18 (no result: E-selectin induc)
Cc1ccc(C(=O)Nc2cc(C)nn2CCC#N)cc1	E-selectin induc 32
COCC(=O)Nc1ccc2c(c1)OC[C@H](C)N(C(=O)C1CCCC1)C[C@@H](C)[C@@H](OC)CN(C)C2=O	none (no result: FGF22 binding, S100A4 MyoIIA, SIRT5 block)
COc1cc2c(cc1OC)CN1CCc3cc(OC)c(OC)cc3C1C2 (centres undefined)	SIRT5 block 23 (no result: E-selectin induc)
